From ChEMBL document CHEMBL4011662 (J Med Chem, 2017)
pEC50: −log10 of the molar value.

Legend:
Format in all cases: cell-based
[1] = target: T1, Probable G-protein coupled receptor 34 (Homo sapiens, UniProt Q9UPC5); test: Agonist activity at human GPR34 expressed in HEK293 cells co-transfected with AP-TGFalpha/chimeric Galphaq/i1 assessed as induction of AP-TGFalpha release after 1 hr relative to control
How it was run: (§1)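 Same AP-TGFα shedding set-up in HEK293A (human GPR34 for line 2, mouse for line 4). Release was the %AP-TGFα in medium minus vehicle, then minus the mock-transfected response. Emax (% AP-TGFα release) and LogEC50 came from four-parameter sigmoid fits of plateau or semiplateau curves, as mean ± SEM of n independent experiments.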

[2] = target: T1, Probable G-protein coupled receptor 34; test: Intrinsic activity at human GPR34 expressed in HEK293 cells co-transfected with AP-TGFalpha/chimeric Galphaq/i1 assessed as induction of AP-TGFalpha release after 1 hr relative to O-(Hydroxy(((2R,3R)-2-(((3-(2-((3-phenoxybenzyl)oxy)phenyl)- propanoyl)oxy)methyl)tetrahydro-2H-pyran-3-yl)oxy)phosphoryl)- L-serine
[3] = target: Probable G-protein coupled receptor 34 (Mus musculus, UniProt Q9R1K6); test: Agonist activity at mouse GPR34 expressed in HEK293 cells co-transfected with AP-TGFalpha/chimeric Galphaq/i1 assessed as induction of ectodomain shedding of membrane bound AP-TGFalpha after 1 hr
Sequence of Probable G-protein coupled receptor 34 (Mus musculus, UniProt Q9R1K6) (Q9R1K6 whole entry, the tested form may be a part): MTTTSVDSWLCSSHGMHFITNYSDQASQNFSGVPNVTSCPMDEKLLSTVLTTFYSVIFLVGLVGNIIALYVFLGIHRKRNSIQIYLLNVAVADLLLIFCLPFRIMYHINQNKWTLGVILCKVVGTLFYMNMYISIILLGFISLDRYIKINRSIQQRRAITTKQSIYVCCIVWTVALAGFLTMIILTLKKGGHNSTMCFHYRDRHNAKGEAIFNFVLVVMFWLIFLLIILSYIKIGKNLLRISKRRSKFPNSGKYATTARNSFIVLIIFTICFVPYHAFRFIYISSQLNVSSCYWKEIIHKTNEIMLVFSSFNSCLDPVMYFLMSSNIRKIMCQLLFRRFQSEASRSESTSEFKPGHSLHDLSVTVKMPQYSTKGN
How it was run: (§2)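 HEK293A cells transiently co-transfected with AP-TGFα, chimeric Gαq/i1 and GPR34 (human for line 1, mouse for line 3) or empty vector (mock). After 24 h, cells were suspended in HBSS with 5 mM HEPES pH 7.4 and preincubated 30 min with 10 μM (final) Ki16425. Compounds in HBSS with 0.01% fatty acid-free BSA were added for 1 h at 37 °C. AP activity in medium and on cells was read as OD405 with p-NPP after 1 h at room temperature.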

[4] = target: Probable G-protein coupled receptor 34 (Mus musculus) (UniProt Q9R1K6); test: Agonist activity at mouse GPR34 expressed in HEK293 cells co-transfected with AP-TGFalpha/chimeric Galphaq/i1 assessed as induction of ectodomain shedding of membrane bound AP-TGFalpha after 1 hr relative to control; how it was run: as §1
Sequence of Probable G-protein coupled receptor 34 (Mus musculus) (Q9R1K6 whole entry, the tested form may be a part): as above

[5] = target: T1, Probable G-protein coupled receptor 34; test: Agonist activity at human GPR34 expressed in HEK293 cells co-transfected with AP-TGFalpha/chimeric Galphaq/i1 assessed as induction of AP-TGFalpha release after 1 hr; settings: for pEC50: read-out: EC50; how it was run: as §2
[6] = target: Probable G-protein coupled receptor 34 (Mus musculus) (UniProt Q9R1K6); test: Intrinsic activity at mouse GPR34 expressed in HEK293 cells co-transfected with AP-TGFalpha/chimeric […] assessed as induction of ectodomain shedding of membrane bound AP-TGFalpha after 1 hr relative to O-(Hydroxy(((2R,3R)-2-(((3-(2-((3-phenoxybenzyl)oxy)phenyl)- propanoyl)oxy)methyl)tetrahydro-2H-pyran-3-yl)oxy)phosphoryl)- L-serine
How it was run: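 Relative intrinsic activity (RIA) was Emax/EC50 relative to that of a positive control agonist, whose RIA is defined as 1. Emax and EC50 came from sigmoid fits of receptor-specific AP-TGFα release in the HEK293A shedding assay, with human GPR34 for line 5 and mouse GPR34 for line 6, after 1 h at 37 °C.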

T1 sequence (Q9UPC5 whole entry): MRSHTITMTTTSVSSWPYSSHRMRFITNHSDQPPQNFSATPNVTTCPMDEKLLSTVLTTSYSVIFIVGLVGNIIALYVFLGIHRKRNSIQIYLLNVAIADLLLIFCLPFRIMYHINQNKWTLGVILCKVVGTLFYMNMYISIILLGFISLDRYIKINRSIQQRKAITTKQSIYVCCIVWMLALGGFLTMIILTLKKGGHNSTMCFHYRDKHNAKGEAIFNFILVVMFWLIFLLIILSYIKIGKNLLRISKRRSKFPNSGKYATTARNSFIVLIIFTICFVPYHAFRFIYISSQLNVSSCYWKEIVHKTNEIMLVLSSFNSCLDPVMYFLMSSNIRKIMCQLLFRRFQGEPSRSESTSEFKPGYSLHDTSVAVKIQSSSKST

Molecule `N[C@@H](COP(=O)(O)OCCCOC(=O)CCc1ccccc1OCc1cccc(Oc2ccc(-c3ccccc3)cc2)c1)C(=O)O` has an Emax [1] of 23%, an Intrinsic activity [2] of 2.1 and a pEC50 [3] of 7.35. It also gave an Emax [4] of 17.8%, a pEC50 [5] of 7.11 and an Intrinsic activity [6] of 2.2.

`N[C@@H](COP(=O)(O)O[C@@H]1CCCO[C@@H]1COC(=O)CCc1ccccc1OCc1cccc(Oc2ccccc2)c1)C(=O)O` showed an Emax [1] of 25.6%, an Intrinsic activity [2] of 1 and a pEC50 [3] of 6.74. For the same molecule, the Emax [4] was 21.3%, the pEC50 [5] was 6.82 and the Intrinsic activity [6] was 1.

`Cc1ccccc1Oc1cccc(COc2ccccc2CCC(=O)OCCCOP(=O)(O)OC[C@H](N)C(=O)O)c1` was tested, and the Emax [1] was 22%, the Intrinsic activity [2] was 1.2 and the pEC50 [3] was 6.19. For the same molecule, the Emax [4] was 20.3%, the pEC50 [5] was 6.74 and the Intrinsic activity [6] was 0.28.

`CCCCCCCCCCCOc1ccccc1CCC(=O)OCCCOP(=O)(O)OC[C@H](N)C(=O)O` gave a pEC50 [3] of 5.80, an Emax [4] of 14.6% and an Intrinsic activity [6] of 0.04.

In the case of `CC(C)(C)c1cccc(-c2ccc(Oc3cccc(COc4ccccc4CCC(=O)OCCCOP(=O)(O)OC[C@H](N)C(=O)O)c3)cc2)c1`, the Emax [1] was 18.8%, the Intrinsic activity [2] was 8.6 and the pEC50 [3] was 7.85. The Emax [4] was 15.9%, the pEC50 [5] was 7.82 and the Intrinsic activity [6] was 7.7.

`CC(C)(C)c1ccccc1Oc1cccc(COc2ccccc2CCC(=O)OCCCOP(=O)(O)OC[C@H](N)C(=O)O)c1` showed a pEC50 [3] of less than 5.52.

Molecule `N[C@@H](COP(=O)(O)OCCCOC(=O)CCc1ccccc1OCc1cccc(Oc2ccc(Cl)c(Cl)c2)c1)C(=O)O` has a pEC50 [3] of 6.96, an Emax [4] of 18% and an Intrinsic activity [6] of 0.71.

With `CC(C)(C)c1cccc(Oc2cccc(COc3ccccc3CCC(=O)OCCCOP(=O)(O)OC[C@H](N)C(=O)O)c2)c1` the pEC50 [3] was 6.68, the Emax [4] was 19.9% and the Intrinsic activity [6] was 0.39.

Molecule `N[C@@H](COP(=O)(O)OCCCOC(=O)CCc1ccccc1OCc1cccc(Oc2ccc(-c3ccc(-c4ccccc4)cc3)cc2)c1)C(=O)O` has an Emax [1] of 17%, an Intrinsic activity [2] of 3.2 and a pEC50 [3] of 7.74. It also gave an Emax [4] of 11.6%, a pEC50 [5] of 7.39 and an Intrinsic activity [6] of 4.3.

`CCc1ccc(Oc2cccc(COc3ccccc3CCC(=O)OCCCOP(=O)(O)OC[C@H](N)C(=O)O)c2)cc1` gave a pEC50 [3] of 6.74, an Emax [4] of 19.3% and an Intrinsic activity [6] of 0.42.

With `N#Cc1ccc(Oc2cccc(COc3ccccc3CCC(=O)OCCCOP(=O)(O)OC[C@H](N)C(=O)O)c2)cc1` the pEC50 [3] was 5.70, the Emax [4] was 18.3% and the Intrinsic activity [6] was 0.041.

Molecule `Cc1ccc(Oc2cccc(COc3ccccc3CCC(=O)OCCCOP(=O)(O)OC[C@H](N)C(=O)O)c2)cc1` has an Emax [1] of 22.1%, an Intrinsic activity [2] of 9.8 and a pEC50 [3] of 7.41. For the same molecule, the Emax [4] was 18.2%, the pEC50 [5] was 7.57 and the Intrinsic activity [6] was 3.7.

With `N[C@@H](COP(=O)(O)OCCCOC(=O)CCc1ccccc1OCc1cccc(Oc2ccc(Br)cc2)c1)C(=O)O` the pEC50 [3] was 7.09, the Emax [4] was 17.7% and the Intrinsic activity [6] was 0.97.

With `CCCCCCOc1ccc(-c2ccc(Oc3cccc(COc4ccccc4CCC(=O)OCCCOP(=O)(O)OC[C@H](N)C(=O)O)c3)cc2)cc1` the pEC50 [3] was 7.31, the Emax [4] was 17.4% and the Intrinsic activity [6] was 3.4.

`N[C@@H](COP(=O)(O)OCCCOC(=O)CCc1ccccc1OCc1cccc(Oc2ccc(Cl)cc2)c1)C(=O)O` was tested, and the pEC50 [3] was 6.92, the Emax [4] was 17.8% and the Intrinsic activity [6] was 0.76.

Molecule `CC(C)(C)c1ccc(-c2ccc(Oc3cccc(COc4ccccc4CCC(=O)OCCCOP(=O)(O)OC[C@H](N)C(=O)O)c3)cc2)cc1` has a pEC50 [3] of 8.10, an Emax [4] of 16.5% and an Intrinsic activity [6] of 21.

Molecule `N[C@@H](COP(=O)(O)OCCCOC(=O)CCc1ccccc1OCc1cccc(Oc2ccccc2)c1)C(=O)O` has an Emax [1] of 21.7%, an Intrinsic activity [2] of 1.7 and a pEC50 [3] of 6.66. For the same molecule, the Emax [4] was 19.4%, the pEC50 [5] was 7.05 and the EC50 ([5]; read-out: pEC50 (converted)) was 0.0955 µM. The Intrinsic activity [6] was 0.48.

Work on `CCCCCCOc1cccc(COc2ccccc2CCC(=O)OCCCOP(=O)(O)OC[C@H](N)C(=O)O)c1` yielded a pEC50 [3] of less than 5.52.

`N[C@@H](COP(=O)(O)OCCCOC(=O)CCc1ccccc1OCc1cccc(Oc2ccc(F)cc2)c1)C(=O)O` was tested, and the pEC50 [3] was 6.92, the Emax [4] was 18.7% and the Intrinsic activity [6] was 0.66.

Molecule `N[C@@H](COP(=O)(O)OCCCOC(=O)CCc1ccccc1OCc1cccc(Cc2ccccc2)c1)C(=O)O` has a pEC50 [3] of 5.89, an Emax [4] of 14.5% and an Intrinsic activity [6] of 0.077.

Molecule `Nc1ccc(Oc2cccc(COc3ccccc3CCC(=O)OCCCOP(=O)(O)OC[C@H](N)C(=O)O)c2)cc1` has a pEC50 [3] of 5.57, an Emax [4] of 21.3% and an Intrinsic activity [6] of 0.089.

`Cc1cccc(Oc2cccc(COc3ccccc3CCC(=O)OCCCOP(=O)(O)OC[C@H](N)C(=O)O)c2)c1` gave an Emax [1] of 24.2%, an Intrinsic activity [2] of 1.2 and a pEC50 [3] of 6.26. For the same molecule, the Emax [4] was 21.3%, the pEC50 [5] was 6.64 and the Intrinsic activity [6] was 0.29.

For `N[C@@H](COP(=O)(O)OCCCOC(=O)CCc1ccccc1OCc1cccc(-c2ccccc2)c1)C(=O)O`, the pEC50 [3] was less than 5.52.

`N[C@@H](COP(=O)(O)OCCCOC(=O)CCc1ccccc1OCc1cccc(Oc2cccc(Cl)c2)c1)C(=O)O` gave a pEC50 [3] of 6.77, an Emax [4] of 17.1% and an Intrinsic activity [6] of 0.53.

`N[C@@H](COP(=O)(O)OCCCOC(=O)CCc1ccccc1OCCCCCCOc1ccccc1)C(=O)O` showed a pEC50 [3] of 5.92, an Emax [4] of 20.7% and an Intrinsic activity [6] of 0.071.

Molecule `N[C@@H](COP(=O)(O)OCCCOC(=O)CCc1ccccc1OCc1cccc(Oc2ccc(I)cc2)c1)C(=O)O` has a pEC50 [3] of 7.00, an Emax [4] of 19.1% and an Intrinsic activity [6] of 0.82.

For `Cc1ccccc1-c1ccc(Oc2cccc(COc3ccccc3CCC(=O)OCCCOP(=O)(O)OC[C@H](N)C(=O)O)c2)cc1`, the pEC50 [3] was 7.11, the Emax [4] was 13.4% and the Intrinsic activity [6] was 0.94.

With `CCCCCCCC/C=C\CCCCCCCC(=O)OC[C@@H](O)COP(=O)(O)OC[C@H](N)C(=O)O` the Emax [4] was 14% and the Intrinsic activity [6] was 0.26.

For `CCCCCCOCC#CCOc1ccccc1CCC(=O)OCCCOP(=O)(O)OC[C@H](N)C(=O)O`, the pEC50 [3] was less than 5.52.

Work on `COc1ccc(Oc2cccc(COc3ccccc3CCC(=O)OCCCOP(=O)(O)OC[C@H](N)C(=O)O)c2)cc1` yielded a pEC50 [3] of 6.59, an Emax [4] of 16.6% and an Intrinsic activity [6] of 0.28.

In the case of `N[C@@H](COP(=O)(O)OCCCOC(=O)CCc1ccccc1OCc1cccc(Oc2ccccc2Cl)c1)C(=O)O`, the pEC50 [3] was 5.92, the Emax [4] was 19.8% and the Intrinsic activity [6] was 0.069.

For `N[C@@H](COP(=O)(O)OCCCOC(=O)CCc1ccccc1OCCCCOc1ccccc1)C(=O)O`, the pEC50 [3] was 5.77, the Emax [4] was 6.1% and the Intrinsic activity [6] was 0.033.

Molecule `CC(C)(C)c1ccc(Oc2cccc(COc3ccccc3CCC(=O)OCCCOP(=O)(O)OC[C@H](N)C(=O)O)c2)cc1` has an Emax [1] of 28.2%, an Intrinsic activity [2] of 0.7 and a pEC50 [3] of 6.05. It also gave an Emax [4] of 16.9%, a pEC50 [5] of 6.52 and an Intrinsic activity [6] of 0.079.

`CCCCCCCC/C=C\CCCCCCCC(=O)OCCCOP(=O)(O)OC[C@H](N)C(=O)O` showed a pEC50 [3] of less than 5.52.

For `N[C@@H](COP(=O)(O)OCCCOC(=O)CCc1ccccc1OCc1cccc(OC2CCCCC2)c1)C(=O)O`, the pEC50 [3] was 6.10, the Emax [4] was 18.8% and the Intrinsic activity [6] was 0.11.

Work on `N[C@@H](COP(=O)(O)OCCCOC(=O)CCc1ccccc1OCc1cccc(OCc2ccccc2)c1)C(=O)O` yielded a pEC50 [3] of less than 5.52.
